Source: ChEMBL document CHEMBL1158122, “Anti-inflammatory, anti-tumor-promoting, and cytotoxic activities of constituents of marigold (Calendula officinalis) flowers” (J Nat Prod, 2006)

Key:
[1] = Cytotoxicity against human Raji cells assessed as cell viability at 100 molar ratio; assay type: cell-based; conditions: read-out: Activity
Procedure, shortened: (§1)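 Raji cells were treated with 32 pmol TPA to induce EBV early antigen activation. The test agent was added at 10, 100, 500 or 1000 mol ratio relative to TPA, and Raji cell viability was measured alongside EA activation.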

[2] = tested on: IGROV-1; assay: Cytotoxicity against human IGROV1 cells after 48 hrs by SRB assay; assay type: functional; conditions: IGROV-1, 48 h
[3] = tested on: SN12C; assay: Cytotoxicity against human SN12C cells after 48 hrs by SRB assay; assay type: functional
[4] = tested on: OVCAR-8; assay: Cytotoxicity against human OVCAR8 cells after 48 hrs by SRB assay; assay type: functional; conditions: OVCAR-8, 48 h
[5] = Cytotoxicity against human Hs 578T cells after 48 hrs by SRB assay; assay type: functional
[6] = tested on: TK-10; assay: Cytotoxicity against human TK-10 cells after 48 hrs by SRB assay; assay type: functional; conditions: TK-10, 48 h
Procedure, shortened: (§2)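 Tested in the NCI panel of 60 human tumour cell lines covering lung, colon, melanoma, renal, ovarian, breast and leukaemia. At least five concentrations were run in 10-fold dilutions starting from 10^-4 M. Exposure was continuous for 48 h. Growth or viability was estimated by sulforhodamine B protein staining, and GI50 values were reported.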

[7] = tested on: MDA-MB-231; assay: Cytotoxicity against human MDA-MB-231 cells after 48 hrs by SRB assay; assay type: functional; conditions: MDA-MB-231, 48 h
[8] = tested on: OVCAR-5; assay: Cytotoxicity against human OVCAR5 cells after 48 hrs by SRB assay; assay type: functional; conditions: OVCAR-5, 48 h
[9] = tested on: HCC 2998; assay: Cytotoxicity against human HCC2998 cells after 48 hrs by SRB assay; assay type: functional; conditions: HCC 2998, 48 h
[10] = tested on: UACC-62; assay: Cytotoxicity against human UACC-62 cells after 48 hrs by SRB assay; assay type: functional; conditions: UACC-62, 48 h; procedure, shortened: as §2
[11] = tested on: KM12; assay: Cytotoxicity against human KM12 cells after 48 hrs by SRB assay; assay type: functional; conditions: KM12, 48 h
[12] = tested on: NCI-H460; assay: Cytotoxicity against human NCI-H460 cells after 48 hrs by SRB assay; assay type: functional; conditions: NCI-H460, 48 h
[13] = Cytotoxicity against human HCT 116 cells after 48 hrs by SRB assay; assay type: functional; conditions: HCT-116, 48 h
[14] = tested on: A549; assay: Cytotoxicity against human A549 cells after 48 hrs by SRB assay; assay type: functional; conditions: A549, 48 h
[15] = tested on: HOP-92; assay: Cytotoxicity against human HOP-92 cells after 48 hrs by SRB assay; assay type: functional; conditions: HOP-92, 48 h
[16] = tested on: Mus musculus; assay: Antiinflammatory activity against TPA-induced ear edema in mouse; assay type: functional
Procedure, shortened: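 Specific-pathogen-free female ICR mice were housed five per cage at 24 ± 2 °C. Inflammation was induced on the ear with TPA at 1 µg/ear, and the test agent was applied per ear. Ear edema inhibition was expressed as ID50 in mg per ear.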

[17] = tested on: SW-620; assay: Cytotoxicity against human SW620 cells after 48 hrs by SRB assay; assay type: functional; conditions: SW-620, 48 h
[18] = tested on: SNB-19; assay: Cytotoxicity against human SNB-19 cells after 48 hrs by SRB assay; assay type: functional; conditions: SNB-19, 48 h
[19] = tested on: HOP-62; assay: Cytotoxicity against human HOP-62 cells after 48 hrs by SRB assay; assay type: functional; conditions: HOP-62, 48 h
[20] = tested on: SK-MEL-5; assay: Cytotoxicity against human SK-MEL-5 cells after 48 hrs by SRB assay; assay type: functional; conditions: SK-MEL-5, 48 h
[21] = tested on: EKVX; assay: Cytotoxicity against human EKVX cells after 48 hrs by SRB assay; assay type: functional
[22] = tested on: OVCAR-3; assay: Cytotoxicity against human OVCAR-3 cells after 48 hrs by SRB assay; assay type: functional; conditions: OVCAR-3, 48 h
[23] = tested on: SK-MEL-2; assay: Cytotoxicity against human SK-MEL-2 cells after 48 hrs by SRB assay; assay type: functional; conditions: SK-MEL-2, 48 h
[24] = Cytotoxicity against human SK MEL28 cells after 48 hrs by SRB assay; assay type: functional; conditions: SK-MEL-28, 48 h
[25] = tested on: MCF7; assay: Cytotoxicity against human MCF7 cells after 48 hrs by SRB assay; assay type: functional; conditions: MCF7, 48 h
[26] = tested on: HT-29; assay: Cytotoxicity against human HT-29 cells after 48 hrs by SRB assay; assay type: functional; conditions: HT-29, 48 h
[27] = tested on: CAKI-1; assay: Cytotoxicity against human Caki-1 cells after 48 hrs by SRB assay; assay type: functional; conditions: CAKI-1, 48 h
[28] = tested on: SF-295; assay: Cytotoxicity against human SF-295 cells after 48 hrs by SRB assay; assay type: functional; conditions: SF-295, 48 h
[29] = tested on: T47D; assay: Cytotoxicity against human T47D cells after 48 hrs by SRB assay; assay type: functional; procedure, shortened: as §2
[30] = tested on: MOLT-4; assay: Cytotoxicity against human MOLT-4 cells after 48 hrs by SRB assay; assay type: functional; conditions: MOLT-4, 48 h
[31] = tested on: K562; assay: Cytotoxicity against human K-562 cells after 48 hrs by SRB assay; assay type: functional; conditions: K562, 48 h
[32] = tested on: RXF 393; assay: Cytotoxicity against human […] cells after 48 hrs by SRB assay; assay type: functional; conditions: RXF 393, 48 h
[33] = tested on: MDA-MB-435; assay: Cytotoxicity against human MDA-MB-435 cells after 48 hrs by SRB assay; assay type: functional; conditions: MDA-MB-435, 48 h
[34] = tested on: NCI-H322M; assay: Cytotoxicity against human NCI-H322M cells after 48 hrs by SRB assay; assay type: functional
[35] = tested on: PC-3; assay: Cytotoxicity against human PC-3 cells after 48 hrs by SRB assay; assay type: functional; conditions: PC-3, 48 h
[36] = tested on: 786-0; assay: Cytotoxicity against human 786-0 cells after 48 hrs by SRB assay; assay type: functional; conditions: 786-0, 48 h
[37] = tested on: Raji; assay: Inhibition of TPA-induced EBV-early antigen activation in human Raji cells at 10 molar ratio relative to TPA; assay type: cell-based; parameters: scale not given: the % may be the effect or the level left; conditions: human gammaherpesvirus 4
[38] = tested on: ACHN; assay: Cytotoxicity against human ACHN cells after 48 hrs by SRB assay; assay type: functional
[39] = tested on: Raji; assay: Inhibition of TPA-induced EBV-early antigen activation in human Raji cells at 500 molar ratio relative to TPA; assay type: cell-based; parameters: scale not given: the % may be the effect or the level left; conditions: human gammaherpesvirus 4
[40] = tested on: LOX IMVI; assay: Cytotoxicity against human LOX IMVI cells after 48 hrs by SRB assay; assay type: functional
[41] = tested on: Raji; assay: Inhibition of TPA-induced EBV-early antigen activation in human Raji cells at 1000 molar ratio relative to TPA; assay type: cell-based; parameters: scale not given: the % may be the effect or the level left; conditions: human gammaherpesvirus 4
[42] = tested on: NCI-H226; assay: Cytotoxicity against human NCI-H226 cells after 48 hrs by SRB assay; assay type: functional; conditions: NCI-H226, 48 h
[43] = tested on: HCT-15; assay: Cytotoxicity against human HCT-15 cells after 48 hrs by SRB assay; assay type: functional; conditions: HCT-15, 48 h
[44] = tested on: Malme-3M; assay: Cytotoxicity against human MALME-3M cells after 48 hrs by SRB assay; assay type: functional
[45] = tested on: UO-31; assay: Cytotoxicity against human UO-31 cells after 48 hrs by SRB assay; assay type: functional; conditions: UO-31, 48 h; procedure, shortened: as §2
[46] = tested on: COLO 205; assay: Cytotoxicity against human COLO205 cells after 48 hrs by SRB assay; assay type: functional; conditions: COLO 205, 48 h
[47] = Cytotoxicity against human Raji cells assessed as cell viability at 10 molar ratio; assay type: cell-based; conditions: read-out: Activity; procedure, shortened: as §1
[48] = Cytotoxicity against human Raji cells assessed as cell viability at 1000 molar ratio; assay type: cell-based; conditions: read-out: Activity; procedure, shortened: as §1
[49] = Inhibition of TPA-induced EBV-early antigen activation in human Raji cells relative to TPA; assay type: cell-based, human gammaherpesvirus 4
[50] = tested on: BT-549; assay: Cytotoxicity against human BT-549 cells after 48 hrs by SRB assay; assay type: functional; conditions: BT-549, 48 h
[51] = tested on: NCI-H23; assay: Cytotoxicity against human NCI-H23 cells after 48 hrs by SRB assay; assay type: functional; conditions: NCI-H23, 48 h
[52] = tested on: NCI-H522; assay: Cytotoxicity against human NCI-H522 cells after 48 hrs by SRB assay; assay type: functional; conditions: NCI-H522, 48 h
[53] = tested on: Raji; assay: Inhibition of TPA-induced EBV-early antigen activation in human Raji cells at 100 molar ratio relative to TPA; assay type: cell-based; parameters: scale not given: the % may be the effect or the level left; conditions: human gammaherpesvirus 4
[54] = tested on: NCI/ADR-RES; assay: Cytotoxicity against human NCI/ADR-RES cells after 48 hrs by SRB assay; assay type: functional
[55] = tested on: UACC-257; assay: Cytotoxicity against human UACC-257 cells after 48 hrs by SRB assay; assay type: functional; conditions: UACC-257, 48 h; procedure, shortened: as §2
[56] = tested on: SF-268; assay: Cytotoxicity against human SF-268 cells after 48 hrs by SRB assay; assay type: functional; conditions: SF-268, 48 h
[57] = tested on: HL-60; assay: Cytotoxicity against human HL-60 cells after 48 hrs by SRB assay; assay type: functional; conditions: HL-60, 48 h
[58] = Cytotoxicity against human Raji cells assessed as cell viability at 500 molar ratio; assay type: cell-based; conditions: read-out: Activity; procedure, shortened: as §1

- IC50 [49]: 473 molar ratio
Compound: CCCCOC(=O)[C@H]1O[C@@H](O[C@H]2CC[C@]3(C)[C@H]4CC=C5[C@@H]6CC(C)(C)CC[C@]6(C(=O)O)CC[C@@]5(C)[C@]4(C)CC[C@H]3C2(C)C)[C@H](O[C@@H]2O[C@H](CO)[C@@H](O)[C@H](O)[C@H]2O)[C@@H](O[C@@H]2O[C@H](CO)[C@H](O)[C@H](O)[C@H]2O)[C@@H]1O
- viability at 100 molar ratio [1]: > 80%
- GI50 [2]: > 100 µM
- GI50 [3]: 21.8 µM
- GI50 [4]: 66.8 µM
- GI50 [5]: 38 µM
- GI50 [6]: 33.3 µM
- GI50 [7]: 14.5 µM
- GI50 [8]: 28.8 µM
- GI50 [9]: 21.8 µM
- GI50 [10]: 20.9 µM
- GI50 [11]: 30.8 µM
- GI50 [12]: 33.3 µM
- GI50 [13]: 20.6 µM
- GI50 [14]: 34.1 µM
- GI50 [15]: 33.2 µM
- ID50 [16]: 0.06 mg
- GI50 [17]: 36.6 µM
- GI50 [18]: 22.5 µM
- GI50 [19]: 19.4 µM
- GI50 [20]: 33.1 µM
- GI50 [21]: 24.4 µM
- GI50 [22]: > 100 µM
- GI50 [23]: 40.9 µM
- GI50 [24]: 26.7 µM
- GI50 [25]: 38.4 µM
- GI50 [26]: 34.2 µM
- GI50 [27]: 33.4 µM
- GI50 [28]: 26 µM
- GI50 [29]: 48 µM
- GI50 [30]: 7.77 µM
- GI50 [31]: 23.2 µM
- GI50 [32]: 58.5 µM
- GI50 [33]: 30.6 µM
- GI50 [34]: 19 µM
- GI50 [35]: 34.7 µM
- GI50 [36]: 26.2 µM
- Activity [37]: 100%
- GI50 [38]: 20.6 µM
- Activity [39]: 49.3%
- GI50 [40]: 18 µM
- Activity [41]: 11%
- GI50 [42]: 29.2 µM
- GI50 [43]: 20.9 µM
- GI50 [44]: 17.8 µM
- GI50 [45]: 49.2 µM
- GI50 [46]: 20.1 µM
- viability at 10 molar ratio [47]: > 80%
- viability at 1000 molar ratio [48]: 70%
- GI50 [50]: 21.5 µM
- GI50 [51]: 22.8 µM
- GI50 [52]: 43.9 µM
- Activity [53]: 71%
- GI50 [54]: 74 µM
- GI50 [55]: 26.2 µM
- GI50 [56]: 27.7 µM
- GI50 [57]: 22.3 µM
- viability at 500 molar ratio [58]: > 80%
